# Compound activity (PubChem)
# MEKK2 WT-MEK5 = modulators of MEK5 binding to wildtype MEKK2, primary screen, biochemical, multiplex bead flow cytometry, Alexa488-MEK5; Alexa488-MEK5 binding to MEKK2 WT; actives lie on both sides; binding response (% of control), % at 10 µM; 290,000 compounds, 1.1% hits; in the data active means binding response below about 67% or above about 130%
# UBC13 inh = UBC13 polyubiquitin chain formation inhibitors, primary screen, biochemical, TR-FRET, uHTS. Ubiquitin-conjugating enzyme E2 N (Homo sapiens), P61088. inhibition, % at 20 µM. 330,000 compounds, 0.47% hits; in the data active means inhibition above about 45%, passing the limit was not always enough
# Apaf-1 inh = inhibitors of human Apaf-1 apoptosome, primary screen, biochemical, DEVD-Rh110 fluorescence, uHTS. inhibition, % at 20 µM. reconstituted apoptosome caspase-3 activity. 330,000 compounds, 0.71% hits; active means inhibition of at least 40% at 20 µM;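 further: plate controls were DMSO wells for no effect and DEVD-CHO caspase inhibitor wells for full effect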
#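 Material: biochemical Apaf-1 apoptosome reconstitution. Medium: Hepes buffer, pH 7.5. Also added: cytochrome c activation, bis-DEVD rhodamine 110 substrate. Timing: 30 min compound preincubation, 50 min activation, room temperature. Measured by: rhodamine 110 fluorescence at Ex 480/Em 540 nm.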
# PREPL inhibitor = PREPL enzyme inhibitors, primary screen, biochemical, fluorescence polarization. Prolyl endopeptidase-like (Homo sapiens), Q4J6C6. recombinant PREPL, fluorescence polarization activity-based probe. inhibition, % at 5.96 µM. 320,000 compounds, 0.68% hits; in the data active means inhibition above about 43%;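 further: 0% = enzyme with DMSO and 100% = wells lacking enzyme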
# MEKK2mut PB1 HTS = MEK5 binding signal on mutant MEKK2 PB1, primary screen, biochemical, multiplex bead flow cytometry, Alexa488-MEK5 | Alexa488-MEK5 binding to MEKK2 mutant | AID 1530, 2009 | 290,000 compounds, 0.35% hits | percent response, % at 10 µM; in the data active means percent response above about 24%, passing the limit was not always enough
# MEKK3 PB1 HTS = modulators of MEKK3-MEK5 PB1 binding, primary screen, biochemical, wildtype MEKK3, multiplex bead flow cytometry, Alexa488-MEK5; Mitogen-activated protein kinase kinase kinase 3 (Homo sapiens), Q99759; bead-based flow cytometry, Alexa488-MEK5 binding to MEKK3; actives lie on both sides; 0 = blocked by unlabeled MEK5, 100 = vehicle; binding response (% of control), % at 10 µM; 290,000 compounds, 1.4% hits; AID 1529, 2009;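 active means binding response more than 3 SD above or below the average of its plate-row segment, actives on both sides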;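 further: Alexa488 bead fluorescence after subtracting the streptavidin-only scavenger bead signal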
# Target sequence (Q99759 whole entry, looked up): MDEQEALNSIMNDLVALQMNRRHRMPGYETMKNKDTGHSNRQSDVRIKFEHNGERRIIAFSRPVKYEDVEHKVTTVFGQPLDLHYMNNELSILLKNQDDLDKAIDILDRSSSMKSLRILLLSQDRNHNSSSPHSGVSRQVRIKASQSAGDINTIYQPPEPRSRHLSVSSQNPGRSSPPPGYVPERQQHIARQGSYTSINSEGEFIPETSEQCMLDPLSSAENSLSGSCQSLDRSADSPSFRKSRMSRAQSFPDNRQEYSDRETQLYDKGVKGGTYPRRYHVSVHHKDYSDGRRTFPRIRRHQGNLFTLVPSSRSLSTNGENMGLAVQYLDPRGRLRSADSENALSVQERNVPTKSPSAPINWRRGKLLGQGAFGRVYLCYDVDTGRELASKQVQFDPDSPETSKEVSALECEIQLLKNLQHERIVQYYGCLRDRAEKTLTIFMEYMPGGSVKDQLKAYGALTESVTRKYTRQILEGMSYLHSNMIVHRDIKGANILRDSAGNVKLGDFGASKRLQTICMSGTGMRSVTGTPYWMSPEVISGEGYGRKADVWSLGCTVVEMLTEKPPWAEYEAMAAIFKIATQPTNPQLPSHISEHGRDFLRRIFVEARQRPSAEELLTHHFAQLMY
# * hit, by the source's call; . = no result shown; ! = repeats disagree; [ ] = remark or other dose. Compounds with a hit are over-represented: about 3.1% of the library has one in this group of screens.
SMILES,MEKK2 WT-MEK5,UBC13 inh,Apaf-1 inh,PREPL inhibitor,MEKK2mut PB1 HTS,MEKK3 PB1 HTS
O=C(NCCSc1ccc(Br)cc1)c1ccc2nc[nH]c2c1,101,2,-1,-9,2,101
CCc1cc2c(nc1CC)CCN(CC/C(C)=N/OC[C@H]1O[C@H](c3ccccc3)C=C[C@@H]1Oc1ccc(OC)cc1)C2,115,7,43*,.,-2,103
CCOC(=O)c1c(-c2ccc(OC)cc2)csc1/N=C/C1C(=O)CCCC1=O,95,4,15,-13,-5,100
CC(=O)c1c(C)[nH]c(C(=O)Nc2cccc(C(F)(F)F)c2)c1C,99,4,14,11,-5,99
CCCCNC(=O)CCCCn1c(=S)[nH]c2c([nH]c3ccc(OC)cc32)c1=O,97,-19,-2,8,1,101
Cc1ccc(S(=O)(=O)Nc2ncc(C(F)(F)F)cc2Cl)cc1,112,-5,-6,-1,13,110
Cc1ccc(N=C2C(=O)Nc3ccccc32)cc1,104,-13,5,-2,2,102
COc1ccc(-c2cc(C)no2)cc1S(=O)(=O)NCC1CCN(Cc2cc(C)ccc2C)CC1,143*,16,15,-6,22,101
CCCCN1C(=N)N([C@@H](C)CN2CCC[C@H]2CN2C(N)=NC[C@H]2C(C)C)C[C@H]1[C@H](C)CC,.,4,-12,40,.,.
O=C(Cc1cc(=O)[nH][nH]1)N/N=C/C=C/c1ccccc1,98,-2,48*!,16,3,99
O=C(c1ccco1)[C@@H]1[C@@H]2C(=O)N(c3ccc(F)cc3)C(=O)[C@@H]2C2c3ccccc3C=CN21 (some centres undefined),97,-14,83*,12,4,98
O=C(CC1NCCNC1=O)Nc1cccc([N+](=O)[O-])c1 (centres undefined),121,2,-12,2,15,104
CCOc1ccc(OCCOC(=O)CN2C(=O)NC3(CCCC3)C2=O)cc1,.,-1,-10,1,.,.
Cc1ccc(NC(=O)c2cnc(SCC(=O)NCC3CCCO3)n(C)c2=O)cc1C (centres undefined),.,72*,16,2,.,.
O=c1cc(-c2ccccc2)oc2ccccc12,.,-1,-1,-20,.,.
Cc1ccc2cc(C3CC(c4cccs4)=NN3S(C)(=O)=O)c(Cl)nc2c1 (centres undefined),-4.0*,-8,14,-6,5,97
CCCCn1c(N)c(N(Cc2ccccc2OC)C(=O)c2c(CC)noc2C)c(=O)[nH]c1=O,106,-2,-3,-4,4,97
COC(=O)C/C=N/N=C1/NC(=O)/C(=C/C(=O)O)S1,1.0*,-10,-18,-12,3,96
CC(C)c1ccc(-n2nc3ccc(N)cc3n2)cc1,88,12,63*,4,-4,96
Cc1ccc(NC(=S)N(CCCN2CCCC2)Cc2cccn2Cc2ccc(Cl)cc2)cc1Cl,317*,25,1,-15,25,112
O=C(c1ccccc1)[C@@H]1[C@@H](C(=O)c2ccc(F)cc2)[C@@]2(C(=O)Nc3ccccc32)[C@H]2c3ccccc3C=CN12,101,-13,64*,1,4,96
CC1CCCC(C)N1C(=O)COC(=O)c1cc(F)c(F)cc1Cl (centres undefined),.,10,3,1,.,.
CCOC(=O)CCCCC(=O)c1[nH]c(=O)[nH]c1CSc1nnc2c3ccccc3n(C(C)C)c2n1,108,-2,23,4,0,131*
CN(C)c1ccc(NC2=C(Cl)C(=O)c3ccccc3C2=O)cc1,97,-149,43*,29,0,99
CCCCNC(=O)C(C1CCCCC1)N(CCN(C)C)C(=O)CCCN1C(=O)NC(c2ccc(-c3ccccc3)cc2)C(C(=O)OCc2ccccc2)=C1C (centres undefined),.,.,64*,.,.,.
SMILES,MEKK2 WT-MEK5,UBC13 inh,Apaf-1 inh,PREPL inhibitor,MEKK2mut PB1 HTS,MEKK3 PB1 HTS
COc1ccc2nc(/C(C#N)=C\c3ccc(Oc4ccc([N+](=O)[O-])cn4)cc3)[nH]c2c1,98,-29,-6,11,0,90
CC(C)=CCC/C(C)=C/CCC(C)NCCN1CCNCC1 (centres undefined),224*,40,24,20,48*,110
N#C/C(=C\c1ccc([N+](=O)[O-])o1)c1nc2ccccc2[nH]1,87,-83,13,14,-2,103
CC(C)C(=O)Nc1cccc(-c2cn3ccsc3n2)c1,107,4,67*,1,4,106
COc1ccccc1NS(=O)(=O)c1cc([N+](=O)[O-])ccc1N/N=C/c1c[nH]c2ccccc12,-1.0*,-149,15,3,14,103
CCS(=O)(=O)c1ccc2oc(SCC(=O)c3ccco3)nc2c1,103,-2,-17,-1,8,102
COc1ccc(C(CNC(=O)c2oc3cc(C)c(Cl)cc3c2C)N2CCCCC2)cc1 (centres undefined),169*,9,8,4,37*,108
C/C(=N\Nc1nc2ccc(Cl)cc2o1)c1ccccc1,-3.0*,18,-6,15,4,105
O=C(NNC(=O)c1cccnc1SCc1cccc([N+](=O)[O-])c1)c1ccccn1,106,18,9,10,-1,134*
CC1=NN(c2ccc(Cl)cc2)C(=O)C1C(c1cccc(O)c1)c1c(C)[nH]n(-c2ccc(Cl)cc2)c1=O (centres undefined),108,-28,85*,9,0,115
CCN(CC)CCN(C(=O)c1cc2ccccc2cc1OC)c1nc2ccc(OC)cc2s1,148*,20,24,-35,26*,103
CCOC(=O)C1(CCOc2ccccc2)CCN(Cc2cccc(OC)c2OC)CC1,105,5,7,-44,2,103
CCCCCCCNC(=O)C1(CC2CC(c3cccc(Br)c3)=NO2)CCN(C(=O)C2(C)CC2)CC1 (centres undefined),.,20,20,2,.,.
CCCN(CC1CC1)C(=S)NC(=O)c1cc(Br)ccc1Cl,.,10,4,.,.,.
CCCCN1C(=S)NC[C@@H]1c1ccccc1,101,2,1,-2,3,105
Cc1ccnn1CCSCC(=O)O,95,6,-5,12,2,96
N#C[C@@H]1[C@@H]2C(=O)N(c3ccc4c(c3)OCCO4)C(=O)[C@@H]2C2c3ccccc3C=CN21 (some centres undefined),97,-24,78*,9,5,101
